Legend:
[1] = In vitro blood/plasma partitioning; format: in vitro ADME; settings: human, whole blood
Summary of the method: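 Test compound was added to rat, monkey or human whole blood and incubated, then centrifuged to obtain plasma. The plasma concentration was measured by LC-MS. It was compared with the concentration in directly spiked plasma of the same species.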

CYP3A5 = CYP3A5 (Homo sapiens, UniProt P20815); assay: Cytochrome P450 inhibition; format: in vitro ADME
UGT1A1 = target: T1, UGT1A1 (Homo sapiens, UniProt P22309); assay: Phase 2 enzyme inhibition; format: in vitro ADME
T1 sequence (P22309 26-533): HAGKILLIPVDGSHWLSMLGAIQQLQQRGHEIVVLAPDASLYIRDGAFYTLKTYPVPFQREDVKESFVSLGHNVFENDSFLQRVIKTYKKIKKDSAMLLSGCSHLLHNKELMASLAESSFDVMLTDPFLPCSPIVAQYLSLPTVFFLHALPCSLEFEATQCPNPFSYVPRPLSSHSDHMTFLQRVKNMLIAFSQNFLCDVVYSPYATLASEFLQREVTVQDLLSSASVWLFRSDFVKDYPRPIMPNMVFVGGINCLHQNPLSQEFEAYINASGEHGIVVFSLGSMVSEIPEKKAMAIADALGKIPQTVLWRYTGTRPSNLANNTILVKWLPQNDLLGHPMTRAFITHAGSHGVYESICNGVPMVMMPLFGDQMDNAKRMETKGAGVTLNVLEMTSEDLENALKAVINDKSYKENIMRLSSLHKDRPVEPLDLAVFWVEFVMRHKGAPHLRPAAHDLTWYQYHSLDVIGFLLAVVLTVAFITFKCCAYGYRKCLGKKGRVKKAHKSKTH

UGT1A3 [2] = target: T2, UGT1A3 (Homo sapiens, UniProt P35503); assay: Phase 2 enzyme inhibition; format: in vitro ADME
T2 sequence (P35503 29-534): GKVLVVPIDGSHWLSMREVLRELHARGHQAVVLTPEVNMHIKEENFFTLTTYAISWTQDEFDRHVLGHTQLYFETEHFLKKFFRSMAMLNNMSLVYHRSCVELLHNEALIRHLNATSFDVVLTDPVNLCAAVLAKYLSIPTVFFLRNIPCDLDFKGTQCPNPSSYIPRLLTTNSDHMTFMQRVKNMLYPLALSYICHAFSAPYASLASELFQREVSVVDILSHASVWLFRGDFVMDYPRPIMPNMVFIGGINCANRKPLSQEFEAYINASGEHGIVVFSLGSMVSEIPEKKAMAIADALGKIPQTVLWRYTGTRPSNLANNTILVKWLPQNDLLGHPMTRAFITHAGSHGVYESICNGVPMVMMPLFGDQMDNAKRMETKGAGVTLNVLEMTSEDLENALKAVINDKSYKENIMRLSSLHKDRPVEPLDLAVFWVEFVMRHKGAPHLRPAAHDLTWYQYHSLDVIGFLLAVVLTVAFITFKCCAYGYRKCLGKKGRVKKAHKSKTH

OATP1B1 = target: T3, OATP1B1 (Homo sapiens, UniProt Q9Y6L6); assay: Transporter substrate assessment; format: in vitro ADME
T3 sequence (Q9Y6L6 1-691): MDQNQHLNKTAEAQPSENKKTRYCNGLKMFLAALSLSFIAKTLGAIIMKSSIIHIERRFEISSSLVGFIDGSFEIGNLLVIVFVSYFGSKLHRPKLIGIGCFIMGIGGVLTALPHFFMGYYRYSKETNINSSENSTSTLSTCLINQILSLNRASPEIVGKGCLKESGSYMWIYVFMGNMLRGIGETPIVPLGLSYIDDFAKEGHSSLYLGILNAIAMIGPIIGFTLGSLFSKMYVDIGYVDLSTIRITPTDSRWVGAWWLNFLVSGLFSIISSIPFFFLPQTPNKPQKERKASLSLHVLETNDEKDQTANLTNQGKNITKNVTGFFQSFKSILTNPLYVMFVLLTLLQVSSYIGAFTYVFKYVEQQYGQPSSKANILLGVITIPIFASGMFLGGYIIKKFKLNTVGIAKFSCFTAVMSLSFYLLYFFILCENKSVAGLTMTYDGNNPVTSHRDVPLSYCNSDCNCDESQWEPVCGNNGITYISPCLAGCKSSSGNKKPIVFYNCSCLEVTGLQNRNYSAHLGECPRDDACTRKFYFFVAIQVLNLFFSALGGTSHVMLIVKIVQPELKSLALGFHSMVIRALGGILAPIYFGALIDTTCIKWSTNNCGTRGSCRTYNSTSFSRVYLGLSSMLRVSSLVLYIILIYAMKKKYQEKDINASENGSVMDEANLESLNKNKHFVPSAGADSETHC

OATP1B3 = target: T4, OATP1B3 (Homo sapiens, UniProt Q9NPD5); assay: Transporter substrate assessment; format: in vitro ADME
T4 sequence (Q9NPD5 1-702): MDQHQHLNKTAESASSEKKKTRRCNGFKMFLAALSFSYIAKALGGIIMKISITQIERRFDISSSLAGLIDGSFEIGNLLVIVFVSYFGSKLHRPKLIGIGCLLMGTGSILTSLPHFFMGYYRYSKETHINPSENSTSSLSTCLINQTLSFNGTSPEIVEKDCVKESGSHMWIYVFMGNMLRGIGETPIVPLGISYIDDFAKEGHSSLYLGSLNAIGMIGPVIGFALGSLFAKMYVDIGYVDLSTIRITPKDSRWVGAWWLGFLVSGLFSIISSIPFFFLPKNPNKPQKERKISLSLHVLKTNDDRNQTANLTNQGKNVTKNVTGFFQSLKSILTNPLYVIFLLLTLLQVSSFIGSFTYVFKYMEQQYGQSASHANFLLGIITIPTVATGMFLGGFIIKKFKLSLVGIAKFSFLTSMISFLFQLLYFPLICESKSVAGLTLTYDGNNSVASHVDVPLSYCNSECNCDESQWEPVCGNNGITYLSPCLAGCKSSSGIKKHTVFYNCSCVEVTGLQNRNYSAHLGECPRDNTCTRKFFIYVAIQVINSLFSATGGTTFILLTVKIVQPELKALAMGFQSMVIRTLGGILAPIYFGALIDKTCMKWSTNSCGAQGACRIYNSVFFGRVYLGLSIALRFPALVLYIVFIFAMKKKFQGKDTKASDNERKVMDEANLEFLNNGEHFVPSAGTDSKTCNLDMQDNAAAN

UGT1A3 [3] = target: T2, UGT1A3; assay: Phase 2 enzyme substrate assessment; format: in vitro ADME
[4] = First-in-human study, single ascending dose; format: in vivo
CYP2C19 = CYP2C19 (Homo sapiens, UniProt P33261); assay: DDI victim study with fluvoxamine; format: in vivo; settings: with strong CYP2C19 inhibitor fluvoxamine
CYP2C19, sequence (P33261 whole entry): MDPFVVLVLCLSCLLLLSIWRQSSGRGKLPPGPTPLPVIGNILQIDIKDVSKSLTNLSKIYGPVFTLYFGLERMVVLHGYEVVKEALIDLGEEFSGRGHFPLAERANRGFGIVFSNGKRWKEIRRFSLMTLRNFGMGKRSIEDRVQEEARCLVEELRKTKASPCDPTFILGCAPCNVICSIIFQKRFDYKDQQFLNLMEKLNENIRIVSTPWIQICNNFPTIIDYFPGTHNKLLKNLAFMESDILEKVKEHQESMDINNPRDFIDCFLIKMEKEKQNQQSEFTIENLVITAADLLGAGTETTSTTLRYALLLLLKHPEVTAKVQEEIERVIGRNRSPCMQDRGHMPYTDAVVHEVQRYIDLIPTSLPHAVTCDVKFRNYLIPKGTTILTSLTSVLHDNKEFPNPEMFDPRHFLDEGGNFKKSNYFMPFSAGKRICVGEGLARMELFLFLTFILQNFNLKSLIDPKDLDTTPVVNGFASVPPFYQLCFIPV

fatty liver disease = settings: cited from earlier work

CYP3A5, sequence (P20815 whole entry): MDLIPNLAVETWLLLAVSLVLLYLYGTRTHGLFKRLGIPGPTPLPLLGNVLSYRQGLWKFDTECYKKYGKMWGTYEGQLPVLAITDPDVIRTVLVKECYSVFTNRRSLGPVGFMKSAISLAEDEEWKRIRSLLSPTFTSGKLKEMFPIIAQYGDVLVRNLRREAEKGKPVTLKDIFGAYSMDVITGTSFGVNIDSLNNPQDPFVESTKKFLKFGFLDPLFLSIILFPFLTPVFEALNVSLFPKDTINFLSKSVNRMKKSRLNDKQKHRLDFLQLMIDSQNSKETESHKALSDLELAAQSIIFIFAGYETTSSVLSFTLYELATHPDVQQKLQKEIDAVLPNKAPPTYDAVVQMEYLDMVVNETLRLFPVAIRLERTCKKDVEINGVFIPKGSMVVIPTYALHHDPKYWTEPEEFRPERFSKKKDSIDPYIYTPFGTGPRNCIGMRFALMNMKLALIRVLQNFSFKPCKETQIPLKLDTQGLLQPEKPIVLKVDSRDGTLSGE

Question: Which blood plasma ratio [1] does the source give for O=c1[nH]c(=O)c(Cc2cccc(C(F)(F)F)c2)c([C@H]2CC[C@H](c3ccccc3)CC2)[nH]1 [miricorilant] here?
Answer: 1.14

Question: And the “inhibition of CYP3A5” value (CYP3A5)?
Answer: No inhibition

Question: What about the IC50 (UGT1A1) of the same compound?
Answer: 1400 nM

Question: And the “inhibition of UGT1A3” value (UGT1A3 [2])?
Answer: did not inhibit

Question: And the “Substrate of OATP1B1” value (OATP1B1)?
Answer: not a substrate

Question: What about the “Substrate of OATP1B3” value (OATP1B3) of the same compound?
Answer: not a substrate

Question: What about the “Substrate of UGT1A3” value (UGT1A3 [3]) of the same compound?
Answer: not a substrate

Question: What about the “increase in AUC0‐last, fed versus fasted” value ([4]; 900 mg SDD suspension) of the same compound?
Answer: approximately 3.34 fold

Question: What about the “increase in Cmax, fed versus fasted” value ([4]; 900 mg SDD suspension) of the same compound?
Answer: approximately 2.45 fold

Question: What about the “increase in AUC on administration with food” value ([4]; Discussion, dose and formulation not stated) of the same compound?
Answer: 2.3 fold

Question: What about the half-life ([4]; human, plasma, oral, half‐life, single doses, healthy subjects) of the same compound?
Answer: ~20 h

Question: What about the “clinical sensitivity as substrate of CYP2C19” value (CYP2C19) of the same compound?
Answer: moderately sensitive substrate

Question: What about the “efficacy in mouse models of fatty liver disease” value (fatty liver disease) of the same compound?
Answer: shown efficacy
